The source made the active and inactive calls. No cut-off for these calls is given here. Where only a bound is given, the exact number is not on record here.

For 20 compounds, Activity, IC50 and inhibition results are on record in ChEMBL document CHEMBL4811313, “Himalaquinones A-G, Angucyclinone-Derived Metabolites Produced by the Himalayan Isolate Streptomyces sp. PU-MM59” (J Nat Prod, 2021).

One data set deals with Staphylococcus aureus. The data set is described as follows: Antibacterial activity against Staphylococcus aureus ATCC 6538 at <= 133 uM incubated for 16 hrs. The class given is functional, organism-based. To be noted: dose microM <=133, time 16.0 hrs. The gist of the method:
(§1)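 Microbial strains from ATCC or NRRL, tested in triplicate with a top concentration of 133 μM. Positive controls were kanamycin and ampicillin (S. aureus, M. luteus, S. enterica, E. coli) and amphotericin B (S. cerevisiae).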

The test system of the next data set is Micrococcus luteus. The data set is described as follows: Antibacterial activity against Micrococcus luteus NRRL B-287 at <= 133 uM incubated for 16 hrs. The class given is functional, organism-based. The conditions noted are these: dose microM <=133, time 16.0 hrs. The method, boiled down:
as §1

The next data set relates to Bacillus spizizenii. The data set is described as follows: Antibacterial activity against Bacillus subtilis ATCC 6633 at <= 133 uM incubated for 16 hrs. To be noted: dose microM <=133, time 16.0 hrs. The class given is functional, organism-based. The method, boiled down:
as §1

Another data set concerns Mycolicibacterium aurum. The data set is described as follows: Antibacterial activity against Mycobacterium aurum ATCC 23366 at <= 133 uM incubated for 16 hrs. The class given is functional, organism-based. The conditions noted are these: dose microM <=133, time 16.0 hrs. The gist of the method: as §1
A further data set concerns Escherichia coli. Nature of the data set: Antibacterial activity against Escherichia coli NRRL B-3708 at <= 133 uM incubated for 16 hrs. The class given is functional, organism-based. The conditions noted are these: dose microM <=133, time 16.0 hrs. The gist of the method:
as §1

A further data set relates to Salmonella enterica. Nature of the data set: Antibacterial activity against Salmonella enterica ATCC 10708 at <= 133 uM incubated for 16 hrs. The class given is functional, organism-based. The conditions noted are these: dose microM <=133, time 16.0 hrs. The method, boiled down:
as §1

The test system of another data set is Saccharomyces cerevisiae. The data set is described as follows: Antifungal activity against Saccharomyces cerevisiae ATCC 204508 at <= 133 uM after 16 hrs. The class given is functional, organism-based. To be noted: dose microM <=133, time 16.0 hrs. The method, boiled down:
as §1

For data set [1], the system named is A549. The data set is described as follows: Cytotoxicity against human A549 cells assessed as reduction in cell viability at 80 uM after 72 hrs by resazurin dye based fluorescence analysis. The class given is functional. The gist of the method:
(§2)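 A549 (non-small-cell lung) and PC3 (prostate) human cancer cells from ATCC. Viability was read after 72 h, in triplicate. Runs were either a single 80 μM concentration or a dose-response. Actinomycin D served as the positive control.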
(In general: The colour change of resazurin is a common sign of viable cells or microbes.)

For data set [2], the system named is PC-3. The data set is described as follows: Cytotoxicity against human PC3 cells assessed as reduction in cell viability at 80 uM after 72 hrs by resazurin dye based fluorescence analysis. The class given is functional. The gist of the method: as §2
Data set [3] can be described thus: Toxicity in axolotl embryo at 10 uM after 7 days by tail regeneration assay. To be noted: ambystoma mexicanum, 168 h, time 7 day. The method, boiled down: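 Stage 42 axolotl embryos were hatched manually, anesthetized with benzocaine and given 2 mm tail amputations. They were reared at 18–19 °C in artificial pond water with compound (10 μM; one compound at 1.0 μM) in 0.1% final DMSO. Regeneration was imaged at 0 and 7 days postamputation. DMSO was the negative control and geldanamycin the positive control.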

The subject of data set [4] is A549. The data set is described as follows: Cytotoxicity against human A549 cells assessed as reduction in cell viability after 72 hrs by resazurin dye based fluorescence analysis. The conditions noted are these: A549, 72 h. The class given is functional. The gist of the method: as §2
In data set [5] the test system is PC-3. The data set is described as follows: Cytotoxicity against human PC3 cells assessed as reduction in cell viability after 72 hrs by resazurin dye based fluorescence analysis. To be noted: PC-3, 72 h. The class given is functional. The gist of the method:
as §2

The target in data set [6] is Eukaryotic translation initiation factor 4E-binding protein 1 (Homo sapiens) (UniProt Q13541). The data set is described as follows: Inhibition of 4E-BP1 phosphorylation in human HCT116 cells at 2 uM after 6 hrs by Western blot analysis. The class given is cell-based. To be noted: HCT-116. The gist of the method:
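HCT116 cells were treated 6 h with 2 μM compound or with DMSO as negative control. Lysate was run on SDS-PAGE, blotted to PVDF and probed for phospho-4E-BP1 (Thr37/46, Ser65, Thr70), with chemiluminescent detection.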
(In western blotting, separated proteins are transferred to a membrane and probed.)

Eukaryotic translation initiation factor 4E-binding protein 1 (Homo sapiens), sequence (Q13541 whole entry): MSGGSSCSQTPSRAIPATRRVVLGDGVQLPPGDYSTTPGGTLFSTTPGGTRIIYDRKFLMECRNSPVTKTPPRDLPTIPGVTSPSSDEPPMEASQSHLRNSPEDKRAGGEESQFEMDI

With `C/C(=C/c1c(O)cc2c(c1O)C(=O)c1cccc(O)c1C2=O)CC(=O)O`, the outcome with Staphylococcus aureus, in the data set with Micrococcus luteus, in the data set on Bacillus spizizenii, with Mycolicibacterium aurum, in the data set with Escherichia coli and in the data set on Salmonella enterica was inactive. In addition, the outcome in the data set on Saccharomyces cerevisiae, in the data set with A549 [1] and in the data set on PC-3 [2] was inactive.
Consider `COc1cccc2c1C(=O)c1cc(O)c(/C=C(/C)CC(=O)O)c(O)c1C2=O`, for which the outcome in the data set with Staphylococcus aureus, with Micrococcus luteus, with Bacillus spizizenii, with Mycolicibacterium aurum, in the data set with Escherichia coli and with Salmonella enterica was inactive. Further, the outcome with Saccharomyces cerevisiae, in the data set on A549 [1] and in the data set on PC-3 [2] was inactive.
Take `COC(=O)C/C(C)=C\c1c(O)cc2c(c1O)C(=O)c1cccc(O)c1C2=O`: the result with Staphylococcus aureus, with Micrococcus luteus, in the data set with Bacillus spizizenii, in the data set on Mycolicibacterium aurum, in the data set with Escherichia coli and in the data set with Salmonella enterica was inactive. In addition, the result in the data set with Saccharomyces cerevisiae, in the data set on A549 [1] and in the data set with PC-3 [2] was inactive.
`C[C@@H]1O[C@@H](O[C@@H]2C[C@H](c3ccc4c(c3O)C(=O)C3=C(C4=O)[C@@]4(O[C@H]5CC[C@H](O)[C@H](C)O5)C(=O)C[C@](C)(O)C[C@@]4(O)C=C3)O[C@H](C)[C@H]2O)CC[C@@H]1O[C@H]1C[C@@H](O)[C@H](O)[C@@H](C)O1`: the Activity result in [3] was “Non-Toxic”.
On the same count and under the same terms, with `C[C@@H]1O[C@@H](O[C@H]2CC[C@H](O[C@@]3(C)CC(=O)[C@]4(O)C5=C(C=C[C@]4(O)C3)C(=O)c3c(ccc([C@H]4C[C@@H](O)[C@H](O[C@@H]6O[C@@H](C)C(=O)C=C6N)[C@@H](C)O4)c3O)C5=O)O[C@H]2C)C=CC1=O` [SAQUAYAMYCIN I] the entry was “Non-Toxic”; with `Cc1cc(O)c2c3c(ccc2c1)C(=O)c1c(O[C@H]2C[C@@H](O)[C@H](O[C@H]4C[C@@H](O[C@H]5CC[C@H](O[C@H]6C[C@@H](O)[C@H](O[C@H]7C[C@@H](O)[C@H](O)[C@@H](C)O7)[C@@H](C)O6)[C@H](C)O5)[C@H](O)[C@@H](C)O4)[C@@H](C)O2)cccc1C3=O` [LANDOMYCIN M], “Toxic”.
As for `COc1cccc2c1C(=O)c1ccc(/C=C(/C)CC(=O)O)c(O)c1C2=O`, the outcome with Staphylococcus aureus, in the data set on Micrococcus luteus, in the data set with Bacillus spizizenii, with Mycolicibacterium aurum, in the data set with Escherichia coli and in the data set with Salmonella enterica was inactive. In addition, the result in the data set on Saccharomyces cerevisiae, in the data set on A549 [1] and in the data set with PC-3 [2] was inactive.
With `Cc1cc(O)c2c(c1)C[C@@H](O)C1=C2C(=O)c2cccc(O[C@H]3C[C@@H](O)[C@H](O[C@H]4C[C@@H](O[C@H]5CC[C@H](O[C@H]6CC[C@H](O[C@H]7C[C@@H](O[C@H]8CC[C@H](O)[C@H](C)O8)[C@H](O)[C@@H](C)O7)[C@@H](C)O6)[C@H](C)O5)[C@H](O)[C@@H](C)O4)[C@@H](C)O3)c2C1=O`, the IC50 in the data set with A549 [4] and with PC-3 [5] was less than 0.5 µM in each case. The inhibition result in data set [6] was “Active”.
In the case of `Cc1cc(O)c2c(c1)C[C@@H](O)C1=C2C(=O)c2c(O)ccc(O[C@H]3C[C@@H](O)[C@H](O[C@H]4C[C@@H](O[C@H]5CC[C@H](O[C@H]6C[C@@H](O)[C@H](O[C@H]7C[C@@H](O[C@H]8CC[C@H](O)[C@H](C)O8)[C@H](O)[C@@H](C)O7)[C@@H](C)O6)[C@H](C)O5)[C@H](O)[C@@H](C)O4)[C@@H](C)O3)c2C1=O` [LANDOMYCIN A], the IC50 in the data set with A549 [4] and in the data set with PC-3 [5] was less than 0.5 µM throughout. In addition, the inhibition result in data set [6] was “Active”.
For `COc1cccc2c1C(=O)c1ccc(/C=C(\C)CC(=O)O)c(O)c1C2=O`, the outcome in the data set with Staphylococcus aureus, in the data set with Micrococcus luteus, in the data set with Bacillus spizizenii, in the data set with Mycolicibacterium aurum, in the data set on Escherichia coli and with Salmonella enterica was inactive. For the same compound, the outcome in the data set on Saccharomyces cerevisiae, with A549 [1] and with PC-3 [2] was inactive.
Consider `C[C@@H]1O[C@@H](O[C@H]2CC[C@H](O[C@@]3(C)CC(=O)[C@]4(O)C5=C(C=C[C@]4(O)C3)C(=O)c3c(ccc([C@H]4C[C@H]6O[C@H]7CC(=O)[C@H](C)O[C@H]7O[C@H]6[C@@H](C)O4)c3O)C5=O)O[C@H]2C)C(N)=CC1=O`, for which, in data set [3], the Activity result was “Non-Toxic”.
`C[C@@H]1O[C@@H](O[C@H]2CC[C@H](O[C@@]3(C)CC(=O)[C@]4(O)C5=C(C=C[C@]4(O)C3)C(=O)c3c(ccc([C@H]4C[C@@H](O)[C@H](O[C@H]6CC[C@H](O)[C@H](C)O6)[C@@H](C)O4)c3O)C5=O)O[C@H]2C)C=CC1=O` [SAQUAYAMYCIN K]: the concentration for half-maximal inhibition (IC50) in the data set with A549 [4] and in the data set on PC-3 [5] was less than 0.5 µM in each case. For the same compound, the inhibition entry in data set [6] was “Active”.
Take `Cc1cc(O)c2c(c1)C[C@@H](O)C1=C2C(=O)c2cccc(O[C@H]3C[C@@H](O)[C@H](O[C@H]4C[C@@H](O[C@H]5CC[C@H](O[C@H]6C[C@@H](O)[C@H](O[C@H]7C[C@@H](O)[C@H](O)[C@@H](C)O7)[C@@H](C)O6)[C@H](C)O5)[C@H](O)[C@@H](C)O4)[C@@H](C)O3)c2C1=O` [LANDOMYCIN V]: the Activity entry in data set [3] is reported as “Toxic”.
Consider `C[C@@H]1O[C@@H](O[C@H]2CC[C@H](O[C@@]3(C)CC(=O)[C@]4(O)C5=C(C=C[C@]4(O)C3)C(=O)c3c(ccc([C@H]4C[C@H]6O[C@H]7CC(=O)[C@H](C)O[C@H]7O[C@H]6[C@@H](C)O4)c3O)C5=O)O[C@H]2C)C=CC1=O`, for which the IC50 in the data set with A549 [4] and in the data set with PC-3 [5] was less than 0.5 µM throughout. The inhibition result in data set [6] is “Active”.
Take `COc1cccc2c1C(=O)C1=C(C2=O)c2c(O)cc(C)cc2[C@@H](O)[C@H]1O`: the outcome in the data set with Staphylococcus aureus, in the data set with Micrococcus luteus, in the data set with Bacillus spizizenii, in the data set with Mycolicibacterium aurum, with Escherichia coli and in the data set with Salmonella enterica was inactive. Further, the outcome in the data set on Saccharomyces cerevisiae was inactive. The IC50 – broadly, the midpoint of a concentration-inhibition curve – amounted to 1.88 µM with A549 [4] and 0.32 µM with PC-3 [5]. For the same compound, the inhibition entry in data set [6] is “inactive”. The Activity result in data set [3] is “Non-Toxic”.
Turning to `C[C@@H]1O[C@H]2O[C@H]3[C@@H](C)O[C@@H](c4ccc5c(c4O)C(=O)C4=C(C5=O)[C@@]5(O)C(=O)C[C@](C)(O[C@H]6CC[C@H](O[C@H]7CC[C@H](O)[C@H](C)O7)[C@H](C)O6)C[C@@]5(O)C=C4)C[C@H]3O[C@H]2CC1=O`, the IC50 in the data set with A549 [4] and in the data set on PC-3 [5] was less than 0.5 µM in each case. Further, the inhibition result in data set [6] is “Active”. Moreover, the Activity result in data set [3] was “Non-Toxic”.
Consider `Cc1cc(O)c2c3c(ccc2c1)C(=O)c1c(O[C@H]2C[C@@H](O)[C@H](O[C@H]4C[C@@H](O[C@H]5CC[C@H](O[C@H]6CC[C@H](O[C@H]7C[C@@H](O[C@H]8CC[C@H](O)[C@H](C)O8)[C@H](O)[C@@H](C)O7)[C@@H](C)O6)[C@H](C)O5)[C@H](O)[C@@H](C)O4)[C@@H](C)O2)cccc1C3=O`, for which the IC50 in the data set on A549 [4] and in the data set with PC-3 [5] was less than 0.5 µM throughout. In addition, the inhibition result in [6] is “Active”.
On to `Cc1cc(O)c2c3c(ccc2c1)C(=O)c1c(O[C@H]2C[C@@H](O)[C@H](O[C@H]4C[C@@H](O)[C@H](O)[C@@H](C)O4)[C@@H](C)O2)cccc1C3=O` [LANDOMYCIN O], for which the Activity entry in data set [3] was “Toxic”.
As to `C[C@@H]1O[C@H]2O[C@H]3[C@@H](C)O[C@@H](c4ccc5c(c4O)C(=O)C4=C(C5=O)[C@@]5(O)C(=O)C[C@](C)(O)C[C@@]5(O)C=C4)C[C@H]3O[C@H]2CC1=O`, in [3], the Activity entry is reported as “Non-Toxic”.
As for `C[C@@H]1O[C@@H](O[C@H]2CC[C@H](O[C@@]3(C)CC(=O)[C@]4(O)C5=C(C=C[C@]4(O)C3)C(=O)c3c(ccc([C@H]4C[C@@H](O)[C@H](O)[C@@H](C)O4)c3O)C5=O)O[C@H]2C)C=CC1=O` [SAQUAYAMYCIN G], the Activity result in [3] is reported as “Non-Toxic”.
